Measured values from ChEMBL document CHEMBL4765453, “Phenanthrolinic analogs of quinolones show antibacterial activity against M. tuberculosis” (Eur J Med Chem, 2020).
In brackets after ≈: the same amount, converted by molar mass. Activity calls are given as the source filed them. No cut-off for these calls is given here.

How the values were obtained:
[1] = tested on: Mycobacterium tuberculosis; assay: Antitubercular activity against Mycobacterium tuberculosis H37Rv measured after 7 days by resazurin microtiter assay; format: functional; settings: 168 h, time 7 day
In short: (§1)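 Resazurin microtiter assay with two-fold drug dilutions in complete 7H9 broth. Exponential-phase cells are diluted to a final OD600 of 0.005 in 7H9 without Tween. Incubation is 7 days at 37°C, then 0.01% resazurin is added and plates are held 24 h more. MIC is the lowest concentration preventing the blue-to-pink change. Each MIC is determined three times in duplicate experiments.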

[2] = Solubility of compound in water; format: physicochemical; settings: buffer
[3] = tested on: Mycolicibacterium smegmatis; assay: Antibacterial activity against Mycobacterium smegmatis measured after 7 days by resazurin microtiter assay; format: functional; settings: 168 h, time 7 day; in short: as §1
Mycolicibacterium aurum = assay: Antibacterial activity against Mycobacterium aurum measured after 7 days by resazurin microtiter assay; format: functional; settings: 168 h, time 7 day; in short: as §1
Mycobacterium marinum = assay: Antibacterial activity against Mycobacterium marinum measured after 7 days by resazurin microtiter assay; format: functional; settings: 168 h, time 7 day; in short: as §1
Pseudomonas aeruginosa = assay: Antibacterial activity against Pseudomonas aeruginosa measured after 7 days by resazurin microtiter assay; format: functional; settings: 168 h, time 7 day
Acinetobacter baumannii = assay: Antibacterial activity against Acinetobacter baumannii measured after 7 days by resazurin microtiter assay; format: functional; settings: 168 h, time 7 day
Klebsiella aerogenes = assay: Antibacterial activity against Enterobacter aerogenes measured after 7 days by resazurin microtiter assay; format: functional; settings: 168 h, time 7 day
Enterobacter cloacae = assay: Antibacterial activity against Enterobacter cloacae measured after 7 days by resazurin microtiter assay; format: functional; settings: 168 h, time 7 day
Staphylococcus aureus = assay: Antibacterial activity against Staphylococcus aureus measured after 7 days by resazurin microtiter assay; format: functional; settings: 168 h, time 7 day
[4] = tested on: Mycobacterium tuberculosis; assay: Antitubercular activity against Mycobacterium tuberculosis XDR measured after 7 days by resazurin microtiter assay; format: functional; settings: 168 h, time 7 day; in short: as §1
[5] = tested on: Escherichia coli ATCC 25922; assay: Inhibition of DNA gyrase in Escherichia coli ATCC 25922 assessed as elongation of bacterial cells at 2 ug/ml measured after 1.5 hrs by DAPI/FM 4-64 staining based confocal fluorescence microscopic analysis; settings: dose 2.0 µg/ml
In short: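 E. coli ATCC 25922 is grown in LB, and exponential cultures are treated 1.5 h at 37°C. Cells are washed in PBS, fixed 10 min in 4% PFA, and stained 20 min at room temperature with 2 µg/mL DAPI plus 1 µg/mL FM 4-64. Imaging is by confocal microscopy with a 60x oil objective.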

[6] = tested on: Mycolicibacterium smegmatis; assay: Inhibition of DNA gyrase in Mycobacterium smegmatis assessed as elongation of bacterial cells at 2 ug/ml measured after 6 hrs by DAPI/FM 4-64 staining based confocal fluorescence microscopic analysis; settings: dose 2.0 µg/ml
In short: (§2)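 M. smegmatis is grown in 7H9, and exponential cultures are treated 6 h at 37°C. Cells are fixed 10 min in 4% PFA in PBS and stained 20 min at room temperature with 2 µg/mL DAPI and 1 µg/mL FM 4-64. Imaging is by confocal microscopy with a 60x oil objective.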

[7] = tested on: Mycolicibacterium smegmatis; assay: Inhibition of DNA gyrase in Mycobacterium smegmatis assessed as segmentation of bacterial cells at 2 ug/ml measured after 6 hrs by DAPI/FM 4-64 staining based confocal fluorescence microscopic analysis; settings: dose 2.0 µg/ml; in short: as §2
[8] = tested on: Mycobacterium tuberculosis; assay: Antitubercular activity against Mycobacterium tuberculosis H37Rv infected in human macrophages assessed as intracellular bacterial load at 0.5 MIC measured after 6 days (reference value: 5.57 to 6.43 logCFU/ml); format: functional, Macrophage; settings: time 6 day
[9] = tested on: Mycobacterium tuberculosis; assay: Antitubercular activity against Mycobacterium tuberculosis H37Rv infected in human macrophages assessed as intracellular bacterial load at MIC measured after 6 days (reference value: 5.57 to 6.43 logCFU/ml); format: functional, Macrophage; settings: time 6 day
[10] = tested on: Mycobacterium tuberculosis; assay: Antitubercular activity against Mycobacterium tuberculosis H37Rv infected in human macrophages assessed as intracellular bacterial load at 2 times MIC measured after 6 days (reference value: 5.57 to 6.43 logCFU/ml); format: functional, Macrophage; settings: time 6 day
[11] = tested on: Mycobacterium tuberculosis; assay: Antitubercular activity against Mycobacterium tuberculosis H37Rv infected in human macrophages assessed as intracellular bacterial load at 4 times MIC measured after 6 days (reference value: 5.57 to 6.43 logCFU/ml); format: functional, Macrophage; settings: time 6 day

CO[C@H]1/C=C/O[C@@]2(C)Oc3c(C)c(O)c4c(O)c(c(/C=N/N5CCN(C)CC5)c(O)c4c3C2=O)NC(=O)/C(C)=C\C=C\[C@H](C)[C@H](O)[C@@H](C)[C@@H](O)[C@@H](C)[C@H](OC(C)=O)[C@@H]1C [RIFAMPIN]
MIC90 [1]: 0.76 µM (≈ 0.625 µg/mL)

Cn1cc(C(N)=O)c(=O)c2cc([N+](=O)[O-])c3cccnc3c21
MIC90 [1]: 1.4 µM (≈ 0.418 µg/mL) | solubility [2]: Insoluble

CCOC(=O)c1cn(C)c2c(cc(N)c3cccnc32)c1=O
MIC90 [1]: 92.1 µM (≈ 27.4 µg/mL) | solubility [2]: Insoluble

CCOC(=O)c1cn(CC)c2c(cc(Br)c3cccnc32)c1=O
MIC90 [1]: 318 µM (≈ 119 µg/mL) | solubility [2]: Insoluble

CC1COc2c(N3CCN(C)CC3)c(F)cc3c(=O)c(C(=O)O)cn1c23 (centres undefined) [OFLOXACIN]
MIC90 [1]: 1.73 µM (≈ 0.625 µg/mL) | MIC90 [3]: 3.46 µM (≈ 1.25 µg/mL) | MIC90 (Mycolicibacterium aurum): 3.46 µM (≈ 1.25 µg/mL) | MIC90 (Mycobacterium marinum): 6.92 µM (≈ 2.5 µg/mL) | MIC90 (Pseudomonas aeruginosa): 6.92 µM (≈ 2.5 µg/mL) | MIC90 (Acinetobacter baumannii): 1.73 µM (≈ 0.625 µg/mL) | MIC90 (Klebsiella aerogenes): 0.22 µM (≈ 0.0795 µg/mL) | MIC90 (Enterobacter cloacae): 6.92 µM (≈ 2.5 µg/mL) | MIC90 (Staphylococcus aureus): 1.73 µM (≈ 0.625 µg/mL) | MIC90 [4]: 27.6 µM (≈ 9.97 µg/mL) | inhibition [5]: Active | inhibition [6]: Active | inhibition [7]: Active

CCn1cc(C(=O)O)c(=O)c2cc(Br)c3cccnc3c21
MIC90 [1]: 9.39 µM (≈ 3.26 µg/mL) | solubility [2]: Insoluble

CCn1cc(C(=O)Nc2ccccc2)c(=O)c2ccc3cccnc3c21
MIC90 [1]: 312 µM (≈ 107 µg/mL) | solubility [2]: Insoluble

Cn1cc(C(=O)O)c(=O)c2ccc3cccnc3c21
MIC90 [1]: 25.8 µM (≈ 6.56 µg/mL) | solubility [2]: Insoluble

CCn1cc(C(=O)NN)c(=O)c2cc([N+](=O)[O-])c3cccnc3c21
MIC90 [1]: 9.84 µM (≈ 3.22 µg/mL) | solubility [2]: Insoluble

CCOC(=O)c1cn(C)c2c(cc(Br)c3cccnc32)c1=O
MIC90 [1]: 290 µM (≈ 105 µg/mL) | solubility [2]: Insoluble

CCOC(=O)c1cn(C)c2c(cc(Cl)c3cccnc32)c1=O
MIC90 [1]: 329 µM (≈ 104 µg/mL) | solubility [2]: Insoluble

NCC[C@H](O)C(=O)N[C@@H]1C[C@H](N)[C@@H](O[C@H]2O[C@H](CN)[C@@H](O)[C@H](O)[C@H]2O)[C@H](O)[C@H]1O[C@H]1O[C@H](CO)[C@@H](O)[C@H](N)[C@H]1O [AMIKACIN]
MIC90 [1]: 1.83 µM (≈ 1.07 µg/mL) | MIC90 [3]: 0.46 µM (≈ 0.269 µg/mL) | MIC90 (Mycolicibacterium aurum): 1.83 µM (≈ 1.07 µg/mL) | MIC90 (Mycobacterium marinum): 3.66 µM (≈ 2.14 µg/mL) | MIC90 (Pseudomonas aeruginosa): 3.66 µM (≈ 2.14 µg/mL) | MIC90 (Acinetobacter baumannii): 14.6 µM (≈ 8.57 µg/mL)

COc1c(N2C[C@@H]3CCCN[C@@H]3C2)c(F)cc2c(=O)c(C(=O)O)cn(C3CC3)c12 [MOXIFLOXACIN]
MIC90 [1]: 0.77 µM (≈ 0.309 µg/mL) | Activity [8]: 4.02 log10CFU/ml | Activity [9]: 3.77 log10CFU/ml | Activity [10]: 3.93 log10CFU/ml | Activity [11]: 2.54 log10CFU/ml | MIC90 [4]: 6.16 µM (≈ 2.47 µg/mL)

CCn1cc(C(=O)Nc2ccccc2)c(=O)c2cc([N+](=O)[O-])c3cccnc3c21
MIC90 [1]: 275 µM (≈ 107 µg/mL) | solubility [2]: Insoluble

CCn1cc(C(N)=O)c(=O)c2cc([N+](=O)[O-])c3cccnc3c21
MIC90 [1]: 1.25 µM (≈ 0.39 µg/mL) | solubility [2]: Insoluble

CCn1cc(C(=O)O)c(=O)c2ccc(C)nc21 [NALIDIXIC ACID]
MIC [1]: > 50 µM
